Columns and labels:
[1] = molecular target: T1, 5-hydroxytryptamine receptor 6 (Homo sapiens, UniProt P50406); assay: Displacement of [3H]LSD from human 5-hydroxytryptamine 6 receptor expressed in HeLa cells; type: cell-based
How it was run: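 Human cloned 5-HT6 receptor expressed in HeLa cells. Binding measured by [3H]LSD displacement and reported as pKi. Each value is the mean of at least three experiments, each within 0.3 of the mean.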

[2] = molecular target: 5-hydroxytryptamine receptor 6 (Rattus norvegicus) (UniProt P31388); assay: (§1) In vivo binding assay against rat 5-hydroxytryptamine 6 receptor using [125I]-SB-258,585; type: organism-based
Sequence of 5-hydroxytryptamine receptor 6 (Rattus norvegicus) (P31388 whole entry): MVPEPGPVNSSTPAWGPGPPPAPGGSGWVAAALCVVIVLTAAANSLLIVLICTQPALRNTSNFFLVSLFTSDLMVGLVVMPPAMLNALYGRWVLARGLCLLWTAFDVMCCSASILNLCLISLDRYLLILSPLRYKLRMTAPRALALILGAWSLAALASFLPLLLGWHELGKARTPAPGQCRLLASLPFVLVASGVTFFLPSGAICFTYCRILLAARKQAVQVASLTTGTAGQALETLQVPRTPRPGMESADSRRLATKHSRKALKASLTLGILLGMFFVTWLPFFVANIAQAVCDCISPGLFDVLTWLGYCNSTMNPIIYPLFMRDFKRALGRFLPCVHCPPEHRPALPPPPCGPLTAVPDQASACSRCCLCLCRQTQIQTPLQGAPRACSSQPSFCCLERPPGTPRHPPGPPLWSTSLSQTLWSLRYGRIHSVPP
How it was run: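 Ex vivo assay: rats were dosed orally with vehicle or antagonist and killed after a 4 h pretreatment. Striatum was removed and homogenised, and a binding assay with the selective 5-HT6 radioligand was run on the tissue. ED50 was expressed as mg/kg po.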

[3] = molecular target: T1, 5-hydroxytryptamine receptor 6; conditions: HeLa
[4] = molecular target: 5-hydroxytryptamine receptor 6 (Rattus norvegicus, UniProt P31388); assay: Binding affinity against 5-hydroxytryptamine 6 receptor of rat striatum; type: tissue-based
Sequence of 5-hydroxytryptamine receptor 6 (Rattus norvegicus, UniProt P31388) (P31388 whole entry): as above

[5] = molecular target: 5-hydroxytryptamine receptor 6 (Rattus norvegicus) (UniProt P31388); assay: as §1; type: functional, organism-based
How it was run: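 Ex vivo assay. Rats were given vehicle or antagonist orally with a 4 h pretreatment, then killed. Striatum was removed and homogenised, and a binding assay with a selective 5-HT6 radioligand was run on the tissue. Potency is expressed as oral ED50 (mg/kg).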

[6] = molecular target: T1, 5-hydroxytryptamine receptor 6; assay: Binding affinity against 5-hydroxytryptamine 6 receptor of human caudate

T1 sequence (P50406 whole entry): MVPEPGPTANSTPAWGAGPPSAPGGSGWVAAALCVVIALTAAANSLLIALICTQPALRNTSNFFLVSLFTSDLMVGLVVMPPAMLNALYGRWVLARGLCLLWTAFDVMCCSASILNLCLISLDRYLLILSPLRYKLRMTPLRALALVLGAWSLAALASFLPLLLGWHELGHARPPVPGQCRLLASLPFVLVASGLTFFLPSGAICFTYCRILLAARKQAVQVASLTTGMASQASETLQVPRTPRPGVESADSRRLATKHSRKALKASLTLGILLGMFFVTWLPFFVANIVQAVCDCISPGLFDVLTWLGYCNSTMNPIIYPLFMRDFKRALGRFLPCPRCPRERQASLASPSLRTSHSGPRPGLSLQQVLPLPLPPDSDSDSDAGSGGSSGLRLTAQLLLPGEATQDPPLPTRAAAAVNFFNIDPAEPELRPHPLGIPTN

Structure (SMILES)	Ki [1] [nM]	other results
O=S(=O)(c1ccccc1)c1csc2c(N3CCNCC3)cccc12	0.501	
O=S(=O)(c1ccccc1Cl)n1ccc2c(N3CCNCC3)c(Cl)ccc21	1	
Cc1c(S(=O)(=O)n2ccc3c(N4CCNCC4)cccc32)sc2ccc(Cl)cc12	3.16	
O=S(=O)(c1cccc(Cl)c1)n1cc(Cl)c2c(N3CCNCC3)cccc21	0.316	
COc1ccc(NS(=O)(=O)c2sc3ccc(Cl)cc3c2C)cc1N1CCNCC1		ED50 [2]: 11 mg/kg
O=S(=O)(c1ccccc1Cl)n1ccc2c(N3CCNCC3)cccc21	0.398	
O=S(=O)(c1cccc(Cl)c1)n1ccc2c(N3CCNCC3)c(Cl)ccc21	2.51	pKb [3]: 7.2; Ki [4]: 12.6 nM; ED50 [5]: 3 mg/kg; Ki [6]: 7.94 nM
O=S(=O)(c1ccccc1)c1coc2c(N3CCNCC3)cccc12	1.26	
O=S(=O)(c1cccc(Cl)c1)n1ccc2c(N3CCNCC3)cccc21	0.251	
Cc1cn(S(=O)(=O)c2cccc(Cl)c2)c2cccc(N3CCNCC3)c12	0.631	
O=S(=O)(c1ccccc1)c1c[nH]c2c(N3CCNCC3)ccnc12	7.94	
O=S(=O)(c1cccc(Cl)c1)c1c[nH]c2c(N3CCNCC3)cccc12	0.316	
O=S(=O)(c1ccccn1)n1ccc2c(N3CCNCC3)cccc21	1	
N#Cc1ccc2c(ccn2S(=O)(=O)c2cccc(Cl)c2)c1N1CCNCC1	5.01	
Cc1cc2c(N3CCNCC3)cccc2n1S(=O)(=O)c1cccc(Cl)c1	0.398	
O=S(=O)(c1cccc(Cl)c1)n1ccc2c(N3CCNCC3)ccc(Cl)c21	0.316	
O=S(=O)(c1ccc2ccccc2c1)n1ccc2c(N3CCNCC3)c(Cl)ccc21	25.1	
O=S(=O)(c1ccccn1)n1ccc2c(N3CCNCC3)c(Cl)ccc21	0.501	
O=S(=O)(c1ccccc1)n1ccc2c(N3CCNCC3)c(Cl)ccc21	1.58	
O=S(=O)(c1ccccc1)c1c[nH]c2c(N3CCNCC3)nccc12	25.1	
O=S(=O)(c1ccc(Cl)cc1)n1ccc2c(N3CCNCC3)cccc21	2	
Cn1cc(S(=O)(=O)c2cccc(Cl)c2)c2cccc(N3CCNCC3)c21	2.51	ED50 [5]: 5 mg/kg
O=S(=O)(c1ccc(Cl)cc1)n1ccc2c(N3CCNCC3)c(Cl)ccc21	6.31	
O=S(=O)(c1cccc2ccccc12)n1ccc2c(N3CCNCC3)c(Cl)ccc21	7.94	

Source: ChEMBL document CHEMBL1143480, “Bicyclic heteroarylpiperazines as selective brain penetrant 5-HT6 receptor antagonists” (Bioorg Med Chem Lett, 2005)
